Data published in ChEMBL document CHEMBL1129584, “3,3-Dialkyl- and 3-alkyl-3-benzyl-substituted 2-pyrrolidinones: a new class of anticonvulsant agents” (J Med Chem, 1996).

Tests used:
[1] = biological target: GABA-A receptor; anion channel; test: Binding affinity for Gamma-aminobutyric acid A receptor from rat brain in the presence of radioligand [35S]- TBPS
In short: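 [35S]TBPS displacement in rat brain membranes (picrotoxin site of GABA-A receptors). Compounds dissolved in DMSO, final DMSO ≤2.5%. IC50 from at least three experiments in triplicate, mean ± SEM.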

[2] = Neurotoxicity in mice was assessed by rotarod test; assay type: toxicity; details: mouse, in vivo
[3] = Protective index, measure of ratio of TD50 and ED50 of MES; assay type: functional
In short: (§1)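 Protective index calculated as TD50 (rotorod) divided by ED50 in the PTZ or MES mouse seizure test.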

[4] = biological target: T1, GABA-A receptor; anion channel (Rattus norvegicus) (UniProt O09028+P15431+P18506+P18508+P19969+P20236+P23574+P23576+P28471+P28473+P30191+P62813+P63079+P63138+Q91ZM7+Q9ES14); test: Antagonism (300 uM) induced potentiation of 3 uM Gamma-aminobutyric acid A receptor mediated current by picrotoxin antagonist (alpha-IMGBL) at a dose 3 mM on 5 rat brain cells; assay type: functional, tissue-based; parameters: scale not given: the % may be the effect or the level left
[5] = Protective index, measure of ratio of TD50 and ED50; assay type: functional; in short: as §1
Mus musculus [6] = organism: Mus musculus; test: Anticonvulsant activity in mice against pentylenetetrazole (PTZ) induced clonic seizures; assay type: functional
In short: (§2)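 At least four groups of six mice each. Where these could not be calculated, the […] and lowest all-protected doses are given instead.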

[7] = biological target: T1, GABA-A receptor; anion channel (Rattus norvegicus); test: Induced percentage potentiation of 3 uM GABA-mediated current at rat brain Gamma-aminobutyric acid A receptor (8 cells); assay type: functional
[8] = biological target: T1, GABA-A receptor; anion channel (Rattus norvegicus); test: Induced percentage potentiation of 3 uM GABA-mediated current at rat brain Gamma-aminobutyric acid A receptor (8 cells) at 1 mM in the presence of 3 mM alpha-IMGBL (picrotoxin antagonist); assay type: functional
[9] = Protective index, measure of ratio of TD50 and ED50 of PTZ; assay type: functional; in short: as §1
Mus musculus [10] = organism: Mus musculus; test: Anticonvulsant activity in mice against maximal electroshock (MES) induced tonic hindlimb seizures; assay type: functional; in short: as §2

O=C1CCCS1 [THIOBUTYROLACTONE]
IC50 [1]: 0.33 mM

O=C1CCCN1 [2-PYRROLIDONE]
TD50 [2]: > 900 mg/kg

CC(C)(C)C1(C)CCNC1=O (stereo unspecified)
TD50 [2]: > 300 mg/kg | IC50 [1]: 3.26 mM

CCC1(C)CCNC1=O (stereo unspecified)
IC50 [1]: 12.1 mM

CCC1(C(C)C)CCNC1=O (stereo unspecified)
TD50 [2]: 207 mg/kg | IC50 [1]: 2.62 mM

O=C1NCCC1Cc1ccccc1 (stereo unspecified)
TD50 [2]: 144 mg/kg | PI [3]: 3.51 | IC50 [1]: 2.44 mM

CCC1(Cc2ccccc2)CCNC1=O (stereo unspecified)
Activity [4]: 98%

CCC1CCNC1=O (stereo unspecified)
IC50 [1]: 48.1 mM

CCCC(CCC)C(=O)O [VALPROIC ACID]
PI [5]: 2.12 | ED50 (Mus musculus [6]): 133 mg/kg

CCC1(CC)CCNC1=O
TD50 [2]: 260 mg/kg | Activity [7]: 137% | Activity [8]: 108% | IC50 [1]: 5.81 mM | PI [9]: 5.65

CC1CCNC1=O (stereo unspecified)
TD50 [2]: > 900 mg/kg

CC1(C)CCNC1=O
TD50 [2]: > 600 mg/kg | ED50 (Mus musculus [10]): > 600 mg/kg | IC50 [1]: 32.4 mM

CC(C)C1(C)CCNC1=O (stereo unspecified)
IC50 [1]: 6.86 mM

CCC1(C)CC(=O)NC1=O (stereo unspecified) [ETHOSUXIMIDE]
PI [5]: 2.35 | ED50 (Mus musculus [6]): 161 mg/kg

O=C1NCCC12CCCC2
TD50 [2]: 307 mg/kg | IC50 [1]: 12.1 mM

CC1(Cc2ccccc2)CCNC1=O (stereo unspecified)
IC50 [1]: 0.85 mM

CCC1(c2ccccc2)C(=O)NC(=O)NC1=O [PHENOBARBITAL]
PI [5]: 4 | ED50 (Mus musculus [6]): 22 mg/kg
